Measurements taken from ChEMBL document CHEMBL4610089, “Bulbimidazoles A-C, Antimicrobial and Cytotoxic Alkanoyl Imidazoles from a Marine Gammaproteobacterium Microbulbifer Species” (J Nat Prod, 2020).

How the values were obtained:
[1] = tested on: Kocuria rhizophila; experiment: Antibacterial activity against Kocuria rhizophila ATCC9341 assessed as reduction in microbial growth after 20 hrs by liquid microculture method; type: functional; conditions: ATCC9341, 20 h
Outline: (§1)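 Broth microdilution MIC: twofold serial dilutions of compound were made across the plate, with the solvent vehicle kept at 0.5% of the final culture volume. The inoculum came from a log-phase culture. Plates were incubated at 37 °C for 20 h and growth was read as absorbance at 650 nm, in triplicate. Kanamycin sulfate was the reference drug.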

[2] = tested on: Staphylococcus aureus; experiment: Antibacterial activity against Staphylococcus aureus FDA209P JC-1 assessed as reduction in microbial growth after 20 hrs by liquid microculture method; type: functional; conditions: FDA209P JC-1, 20 h; outline: as §1
[3] = tested on: Escherichia coli; experiment: Antibacterial activity against Escherichia coli NIHJ JC-2 assessed as reduction in microbial growth after 20 hrs by liquid microculture method; type: functional; conditions: NIHJ JC-2, 20 h; outline: as §1
[4] = tested on: Agrobacterium tumefaciens; experiment: Antibacterial activity against Rhizobium radiobacter NBRC14554 assessed as reduction in microbial growth after 20 hrs by liquid microculture method; type: functional; conditions: NBRC14554, 20 h
Outline: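 Broth microdilution MIC: twofold serial compound dilutions, vehicle at 0.5% of final volume, log-phase inoculum. Incubated at 37 °C for 20 h, with absorbance read at 650 nm in triplicate. Sulfamethoxazole was the reference drug.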

[5] = tested on: Tenacibaculum maritimum; experiment: Antibacterial activity against Tenacibaculum maritimum NBRC16015 assessed as reduction in microbial growth after 20 hrs by liquid microculture method; type: functional; conditions: NBRC16015, 20 h
Outline: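 Twofold serial-dilution microculture MIC: vehicle at 0.5% of final volume, log-phase inoculum, incubation at 24 °C. Growth was read as absorbance at 650 nm in triplicate. Sulfamethoxazole was the reference drug.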

[6] = tested on: Candida albicans; experiment: Antifungal activity against Candida albicans NBRC0197 assessed as reduction in microbial growth after 20 hrs by liquid microculture method; type: functional; conditions: NBRC0197, 20 h
Outline: (§2)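 Antifungal MIC by twofold serial dilution in microplates: vehicle at 0.5% of final volume, inoculum from a log-phase culture, incubation at 25 °C. Growth was read as absorbance at 650 nm in triplicate. Amphotericin B was the reference drug.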

[7] = tested on: Colletotrichum gloeosporioides; experiment: Antifungal activity against Glomerella cingulata NBRC5907 assessed as reduction in microbial growth after 20 hrs by liquid microculture method; type: functional; conditions: NBRC5907, 20 h; outline: as §2
[8] = tested on: Trichophyton rubrum; experiment: Antifungal activity against Trichophyton rubrum NBRC5467 assessed as reduction in microbial growth after 20 hrs by liquid microculture method; type: functional; conditions: NBRC5467, 20 h; outline: as §2
[9] = tested on: P388; experiment: Cytotoxicity against mouse P388 cells assessed as reduction in cell viability after 72 hrs by XTT assay; type: functional, cell-based; conditions: P388, 72 h
Outline: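 P388 cells were grown in RPMI-1640 with L-glutamine, 10% FBS and 0.1 mg/mL gentamicin sulfate. They were seeded in 96-well round-bottom plates and exposed to compound in 200 μL cultures for 72 h at 37 °C under 5% CO2. Medium containing XTT (1 mg/mL) and PMS (40 μg/mL) was then added for 4 h, the medium was aspirated, and formazan was read at 450 nm. Growth inhibition was calculated per concentration, with doxorubicin as the reference.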

MIC [1] [µg/mL]	MIC [2] [µg/mL]	MIC [3] [µg/mL]	MIC [4] [µg/mL]	MIC [5] [µg/mL]	MIC [6] [µg/mL]	MIC [7] [µg/mL]	MIC [8] [µg/mL]	SMILES	IC50 [9] [µM]
0.78	1.56	> 100	> 100	3.12	6.25	1.56	0.78	CCC(C)CCCCCCC(=O)c1c[nH]cn1 (racemic)	5
1.56	3.12	> 100	> 100	12.5	6.25	3.12	3.12	CC(C)CCCCCCC(=O)c1c[nH]cn1	7
0.78	1.56	> 100	> 100	6.25	12.5	1.56	1.56	CCCCCCCCCC(=O)c1c[nH]cn1	5.8
